A short description of assay [1]: Decrease in cyclin D1 protein expression in human DU145 cells by western blot analysis. The class given is functional, cell-based. As to conditions: DU-145, TDE = time-dependent effect. The gist of the method:
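Western blot of cyclin D1, cyclin E, Cdk4 and p21 in PC3 and DU145 lysates. Lysis in RIPA buffer plus protease inhibitors, BCA quantification, 12% SDS-PAGE, nitrocellulose transfer, milk block, primaries overnight at 4 °C, secondary 1:2000 for 45 min, ECL read-out. GAPDH served as loading control.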

Assay [2] concerns DU-145. Briefly: Induction of apoptosis in human DU145 cells assessed as necrotic cells at 20 uM after 12 hrs by Annexin V-FITC/propidium iodide staining based flow cytometry (reference value: 0.21%). Type of assay: functional. The method, boiled down:
(§1)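 Cells seeded in 6-well plates for 24 h, then given 20 μM for the stated times. Cells were trypsinized, PBS-washed, stained with annexin V-FITC/PI, and analysed immediately by flow cytometry. Means ± SD of three independent experiments; Student's t test against untreated control.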
On the technique in general: In flow cytometry, cells or beads pass a laser one at a time.

For assay [3], the system named is DU-145. Briefly: Induction of ROS generation in human DU145 cells at 20 uM measured up to 6 hrs by DCFH-DA staining based flow cytometry. Type of assay: functional, cell-based. The method, boiled down:
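Cells exposed to 20 μM for the indicated times, then loaded with 10 μM DCFH-DA for 30 min at 37 °C. Washed, resuspended in PBS and read at once by flow cytometry. ROS expressed as ratio relative to untreated control.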

In assay [4] the target is Breast cancer type 1 susceptibility protein (Homo sapiens) (UniProt P38398). Briefly: Inactivation of BRCA1 in human PC3 cells assessed as decline in BRCA1 phosphorylation at Ser1524 at 20 uM after 8 hrs by western blot analysis. The class given is cell-based. As to conditions: PC-3. The method, boiled down: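 Cells treated at 20 μM for various times, lysed in RIPA buffer with protease/phosphatase inhibitors, protein quantified by BCA. Equal protein run on 12% SDS-PAGE, transferred to nitrocellulose, blocked 1 h in 5% milk/TBST, primary antibodies overnight at 4 °C, secondary 1:2000 for 45 min, ECL detection on film. GAPDH used as loading control.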
Chain of Breast cancer type 1 susceptibility protein (Homo sapiens) (P38398 whole entry, looked up): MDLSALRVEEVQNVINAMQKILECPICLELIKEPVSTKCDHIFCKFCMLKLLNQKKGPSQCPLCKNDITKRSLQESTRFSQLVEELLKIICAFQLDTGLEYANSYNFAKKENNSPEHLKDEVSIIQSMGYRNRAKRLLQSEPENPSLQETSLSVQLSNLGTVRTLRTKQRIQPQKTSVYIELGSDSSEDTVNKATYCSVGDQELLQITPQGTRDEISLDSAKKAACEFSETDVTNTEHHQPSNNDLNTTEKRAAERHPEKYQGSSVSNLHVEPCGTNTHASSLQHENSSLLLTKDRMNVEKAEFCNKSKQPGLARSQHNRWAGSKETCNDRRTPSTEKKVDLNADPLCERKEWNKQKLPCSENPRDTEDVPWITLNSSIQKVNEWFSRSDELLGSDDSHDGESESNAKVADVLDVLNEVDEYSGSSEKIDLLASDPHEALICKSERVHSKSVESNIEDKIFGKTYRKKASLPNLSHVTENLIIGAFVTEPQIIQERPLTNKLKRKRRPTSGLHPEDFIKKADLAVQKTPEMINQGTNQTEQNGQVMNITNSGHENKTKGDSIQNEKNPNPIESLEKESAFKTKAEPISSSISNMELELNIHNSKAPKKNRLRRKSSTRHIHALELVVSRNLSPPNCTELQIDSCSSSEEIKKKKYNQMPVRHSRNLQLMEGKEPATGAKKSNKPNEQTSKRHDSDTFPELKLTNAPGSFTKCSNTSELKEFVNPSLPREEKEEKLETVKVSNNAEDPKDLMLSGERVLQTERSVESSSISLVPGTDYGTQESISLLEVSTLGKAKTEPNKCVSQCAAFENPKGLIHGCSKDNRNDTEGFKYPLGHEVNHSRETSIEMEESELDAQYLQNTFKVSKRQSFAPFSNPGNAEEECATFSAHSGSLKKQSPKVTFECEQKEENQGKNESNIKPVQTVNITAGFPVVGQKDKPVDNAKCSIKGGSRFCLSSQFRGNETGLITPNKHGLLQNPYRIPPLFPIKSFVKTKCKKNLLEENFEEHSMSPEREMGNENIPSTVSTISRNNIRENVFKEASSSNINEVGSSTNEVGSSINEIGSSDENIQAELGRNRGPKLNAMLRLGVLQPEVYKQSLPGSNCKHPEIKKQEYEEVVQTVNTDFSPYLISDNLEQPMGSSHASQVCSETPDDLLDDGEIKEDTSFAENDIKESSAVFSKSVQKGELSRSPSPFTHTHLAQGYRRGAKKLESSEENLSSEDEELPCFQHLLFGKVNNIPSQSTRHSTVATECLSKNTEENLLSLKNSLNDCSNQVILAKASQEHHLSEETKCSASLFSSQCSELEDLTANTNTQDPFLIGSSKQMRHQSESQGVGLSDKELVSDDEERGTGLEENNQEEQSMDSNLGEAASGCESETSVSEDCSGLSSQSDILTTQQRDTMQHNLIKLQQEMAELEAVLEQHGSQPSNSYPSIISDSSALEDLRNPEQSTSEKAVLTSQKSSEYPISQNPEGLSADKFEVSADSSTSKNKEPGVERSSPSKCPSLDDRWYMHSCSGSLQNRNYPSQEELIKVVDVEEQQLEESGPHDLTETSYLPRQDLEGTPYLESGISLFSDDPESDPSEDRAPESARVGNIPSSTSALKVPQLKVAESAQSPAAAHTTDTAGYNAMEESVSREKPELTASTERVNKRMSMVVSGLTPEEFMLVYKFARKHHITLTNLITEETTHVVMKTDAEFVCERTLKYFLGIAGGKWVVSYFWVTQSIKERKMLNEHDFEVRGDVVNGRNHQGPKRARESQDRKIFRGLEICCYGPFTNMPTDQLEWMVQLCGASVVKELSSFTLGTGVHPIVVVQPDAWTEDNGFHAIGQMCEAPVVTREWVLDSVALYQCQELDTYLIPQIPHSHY

The nature of assay [5]: Cell cycle arrest in human PC3 cells assessed as accumulation at G0/G1 phase at 10 uM after 24 hrs by propidium iodide staining based flow cytometry (reference value: 66.57%). Type of assay: functional. As to conditions: PC-3.
In assay [6] the test system is DU-145. Briefly: Induction of apoptosis in human DU145 cells assessed as late apoptotic cells at 20 uM after 24 hrs by Annexin V-FITC/propidium iodide staining based flow cytometry (reference value: 1.53%). The class given is functional. The method, boiled down:
as §1

The source made the active and inactive calls. The rule behind the calls is not given here.

As to `C=C[C@@](C)(O)CC[C@@H]1C(C)=CC[C@@H]2C(C)(C)CCC[C@@]12C`, in assay [1], the inhibition entry was “tde”. Besides, the Activity in the assay with DU-145 [2] worked out at 1.05%; in assay [5], 73%; with DU-145 [6], 15.33%. Moreover, the outcome in the assay with DU-145 [3] was Active. In assay [4], the inhibition entry is “Active”.

Source of the values: ChEMBL document CHEMBL3297648, “Diterpenoids from the Chinese liverwort Heteroscyphus tener and their antiproliferative effects” (J Nat Prod, 2014).
